Molecules are shown by their SMILES. Calls of active or inactive are those of the source. The calls are words filed in the database; no cut-off is given here. Some results are limits rather than exact numbers.

Assay [1] concerns the target Thymidine phosphorylase (Escherichia coli K-12) (UniProt P07650). Nature of the assay: Inhibition of recombinant Escherichia coli thymidine phosphorylase using thymidine as substrate at 50 uM by UV-spectrophotometric analysis relative to control. A digest of the protocol:
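TP (1.5 U/ml stock in pH 7.0 phosphate buffer) mixed with compound in DMSO (DMSO alone as blank) and thymidine (5 mM stock, 200 µl into 1 ml total) in pH 7.4 phosphate buffer. Absorbance decrease at 290 nm read at 4, 8, 12, 16 and 20 min. Velocity taken from the slope of a linear fit. Percent inhibition calculated versus the blank.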

The target in another assay is Thymidine phosphorylase (Escherichia coli K-12, UniProt P07650). Description: Inhibition of recombinant Escherichia coli thymidine phosphorylase using thymidine as substrate by UV-spectrophotometric analysis.
For assay [2], the target named is Thymidine phosphorylase (Escherichia coli K-12) (UniProt P07650). Nature of the assay: Ratio of 7-deazaxanthine IC50 to compound IC50 for recombinant Escherichia coli thymidine phosphorylase.
Assay [3] shares this target. Nature of the assay: Non-competitive inhibition of recombinant Escherichia coli thymidine phosphorylase using thymidine as substrate at 0.01 to 0.2 uM by Lineweaver-burk plot analysis.

Sequence of Thymidine phosphorylase (Escherichia coli K-12) (P07650 whole entry, looked up): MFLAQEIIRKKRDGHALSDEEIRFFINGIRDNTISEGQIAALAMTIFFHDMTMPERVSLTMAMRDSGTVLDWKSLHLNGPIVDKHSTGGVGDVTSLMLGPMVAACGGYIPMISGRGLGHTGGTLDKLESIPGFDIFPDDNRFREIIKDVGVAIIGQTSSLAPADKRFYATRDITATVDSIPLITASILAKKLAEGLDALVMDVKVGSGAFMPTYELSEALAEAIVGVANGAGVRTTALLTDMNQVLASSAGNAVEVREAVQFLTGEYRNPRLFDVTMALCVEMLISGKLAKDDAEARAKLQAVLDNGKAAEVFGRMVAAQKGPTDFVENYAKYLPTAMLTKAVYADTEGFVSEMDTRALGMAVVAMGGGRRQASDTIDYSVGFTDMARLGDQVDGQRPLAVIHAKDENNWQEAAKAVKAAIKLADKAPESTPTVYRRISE
Sequence of Thymidine phosphorylase (P07650 whole entry): as the sequence (P07650 whole entry, looked up) above

For the molecule `O=c1[nH]c(=O)n2ncc(Br)c2[nH]1`, in assay [1], the inhibition is less than 50%.

As for `O=c1[nH]c(=S)[nH]c2c(-c3ccc(F)cc3)cnn12`, the 50% inhibitory concentration (IC50) on Thymidine phosphorylase was determined as 10.5 µM. The inhibition in assay [1] stood at 50%.

Regarding `COc1ccc(-c2cnn3c(=O)[nH]c(=O)[nH]c23)cc1`, the inhibition in assay [1] is less than 50%.

As for `O=c1[nH]c(=S)[nH]c2c(-c3ccc(I)cc3)cnn12`, in assay [2], the Ratio IC50 was determined as 150. The IC50 on Thymidine phosphorylase turned out to be 0.21 µM.

For `COc1ccc(-c2cnn3c(=O)[nH]c(=S)[nH]c23)cc1`, the IC50 at Thymidine phosphorylase was found to be 39.7 µM. The inhibition in assay [1] was 50%.

On to `O=c1[nH]c(=O)n2nc(-c3ccccc3)cc2[nH]1`, for which the inhibition in assay [1] was less than 50%.

`O=c1[nH]c(=O)n2nc(-c3ccc(Cl)cc3)cc2[nH]1`: in assay [1], the inhibition was less than 50%.

`CC(C)(C)c1ccc(-c2cnn3c(=O)[nH]c(=O)[nH]c23)cc1`: the inhibition in assay [1] is less than 50%.

Turning to `CC(C)(C)c1ccc(-c2cc3[nH]c(=O)[nH]c(=O)n3n2)cc1`, the inhibition in assay [1] was less than 50%.

As for `O=c1[nH]c(=S)[nH]c2c(I)cnn12`, the IC50 at Thymidine phosphorylase is 20.8 µM. In addition, the inhibition in assay [1] was determined as 50%.

For `Cc1ccc(-c2cc3[nH]c(=S)[nH]c(=O)n3n2)cc1`, on Thymidine phosphorylase, the IC50 came to 19.3 µM. Also, the inhibition in assay [1] was found to be 50%.

With `O=c1[nH]c(=S)[nH]c2c(Cl)cnn12`, on Thymidine phosphorylase, the IC50 was determined as 27.6 µM. Further, the inhibition in assay [1] is 50%.

For `O=c1[nH]c(=O)n2ncc(Cl)c2[nH]1`, the inhibition in assay [1] is less than 50%.

For the molecule `O=c1[nH]c(=S)[nH]c2c(-c3ccc(Cl)cc3)cnn12`, the IC50 on Thymidine phosphorylase is 0.54 µM. For the same molecule, the inhibition in assay [1] stood at 50%.

Turning to `O=c1[nH]c(=S)[nH]c2cc(-c3ccc(Br)cc3)nn12`, the half-inhibitory concentration (IC50) on Thymidine phosphorylase was determined as 34.9 µM. Besides, the inhibition in assay [1] amounted to 50%.

Consider `O=c1[nH]c(=S)[nH]c2c(Br)cnn12`, for which, on Thymidine phosphorylase, the IC50 came out at 44.4 µM. Further, in assay [1], the inhibition came out at 50%.

In the case of `O=c1[nH]c(=S)[nH]c2c(-c3ccc(Br)cc3)cnn12`, the IC50 at Thymidine phosphorylase was determined as 0.63 µM. Further, the inhibition in assay [1] came to 50%.

In the case of `CC(C)(C)c1cc2[nH]c(=O)[nH]c(=O)n2n1`, the inhibition in assay [1] is less than 50%.

As for `O=c1[nH]c(=S)[nH]c2ccnn12`, the IC50 at Thymidine phosphorylase worked out at 68.2 µM. In addition, in assay [1], the inhibition is less than 50%.

As for `O=c1[nH]c(=O)n2nc(-c3ccc(Br)cc3)cc2[nH]1`, the inhibition in assay [1] was less than 50%.

Regarding `O=c1[nH]c(=O)n2nc(-c3ccc(C(F)(F)F)cc3)cc2[nH]1`, the inhibition in assay [1] is less than 50%.

In the case of `O=c1[nH]c(=O)n2ncc(I)c2[nH]1`, the inhibition in assay [1] was less than 50%.

As for `O=c1[nH]c(=S)[nH]c2cc(-c3ccc(Cl)cc3)nn12`, at Thymidine phosphorylase, the IC50 amounted to 33.5 µM. Also, the inhibition in assay [1] is 50%.

For `CC(C)(C)c1cc2[nH]c(=S)[nH]c(=O)n2n1`, the concentration for half-maximal inhibition (IC50) at Thymidine phosphorylase came out at 29.1 µM. For the same molecule, in assay [1], the inhibition is 50%.

Turning to `O=c1[nH]c(=S)[nH]c2c(-c3ccccc3)cnn12`, the IC50 on Thymidine phosphorylase worked out at 26.3 µM. The inhibition in assay [1] was found to be 50%.

For the molecule `COc1ccc(-c2cc3[nH]c(=O)[nH]c(=O)n3n2)cc1`, the inhibition in assay [1] is less than 50%.

Turning to `Cc1ccc(-c2cnn3c(=O)[nH]c(=S)[nH]c23)cc1`, the half-inhibitory concentration (IC50) on Thymidine phosphorylase stood at 1.7 µM. In addition, in assay [1], the inhibition worked out at 50%.

As to `O=c1[nH]c(=O)n2ncc(-c3ccc(Br)cc3)c2[nH]1`, in assay [1], the inhibition is less than 50%.

For `O=c1[nH]c(=O)n2ncc(-c3ccc(Cl)cc3)c2[nH]1`, the inhibition in assay [1] is less than 50%.

With `Cc1ccc(-c2cc3[nH]c(=O)[nH]c(=O)n3n2)cc1`, the inhibition in assay [1] was less than 50%.

`O=c1[nH]c(=S)[nH]c2cc(-c3ccc(F)cc3)nn12`: the 50% inhibitory concentration (IC50) at Thymidine phosphorylase amounted to 41.7 µM. Besides, the inhibition in assay [1] was found to be 50%.

Take `COc1ccc(-c2cc3[nH]c(=S)[nH]c(=O)n3n2)cc1`: the IC50 on Thymidine phosphorylase worked out at 28.4 µM. In addition, the inhibition in assay [1] turned out to be 50%.

Consider `O=c1[nH]c(=S)[nH]c2cc(-c3ccc(C(F)(F)F)cc3)nn12`, for which the half-maximal inhibitory concentration (IC50) at Thymidine phosphorylase is 9.9 µM. In addition, in assay [1], the inhibition is 50%.

For the molecule `O=c1[nH]c(=S)[nH]c2c(-c3ccc([N+](=O)[O-])cc3)cnn12`, the IC50 at Thymidine phosphorylase turned out to be 0.58 µM.

For the molecule `O=c1[nH]c(=O)n2nccc2[nH]1`, in assay [1], the inhibition is less than 50%.

On to `Cc1cnn2c(=O)[nH]c(=O)[nH]c12`, for which the inhibition in assay [1] is less than 50%.

Take `Cc1cc2[nH]c(=S)[nH]c(=O)n2n1`: on Thymidine phosphorylase, the IC50 came to 79.4 µM. In addition, the inhibition in assay [1] is less than 50%.

As to `O=c1[nH]c(=O)n2ncc(-c3ccc(F)cc3)c2[nH]1`, in assay [1], the inhibition is less than 50%.

Take `O=c1[nH]c(=O)n2ncc(-c3ccc(C(F)(F)F)cc3)c2[nH]1`: the inhibition in assay [1] is less than 50%.

Take `O=c1[nH]c(=S)[nH]c2c(-c3ccc(C(F)(F)F)cc3)cnn12`: the IC50 on Thymidine phosphorylase is 0.24 µM. Also, in assay [1], the inhibition stood at 50%.

As for `CC(C)(C)c1ccc(-c2cc3[nH]c(=S)[nH]c(=O)n3n2)cc1`, the half-inhibitory concentration (IC50) on Thymidine phosphorylase is 6.6 µM. Also, the inhibition in assay [1] came out at 50%.

Turning to `O=c1[nH]c(=S)[nH]c2cc(C(F)(F)F)nn12`, the IC50 at Thymidine phosphorylase was 32.6 µM. In addition, the inhibition in assay [1] was determined as 50%.

Turning to `Cc1ccc(-c2cnn3c(=O)[nH]c(=O)[nH]c23)cc1`, the inhibition in assay [1] was less than 50%.

Take `O=c1[nH]c(=O)n2nc(-c3ccc(F)cc3)cc2[nH]1`: in assay [1], the inhibition is less than 50%.

For `Cc1cc2[nH]c(=O)[nH]c(=O)n2n1`, the inhibition in assay [1] was less than 50%.

Turning to `O=c1[nH]c(=O)n2ncc(-c3ccccc3)c2[nH]1`, the inhibition in assay [1] is less than 50%.

Regarding `Cc1cnn2c(=O)[nH]c(=S)[nH]c12`, at Thymidine phosphorylase, the IC50 turned out to be 87.3 µM. Besides, the inhibition in assay [1] is less than 50%.

As to `O=c1[nH]c(=O)n2nc(C(F)(F)F)cc2[nH]1`, the inhibition in assay [1] is less than 50%.

In the case of `CC(C)(C)c1ccc(-c2cnn3c(=O)[nH]c(=S)[nH]c23)cc1`, at Thymidine phosphorylase, the concentration for half-maximal inhibition (IC50) came out at 5.6 µM. For the same molecule, the inhibition in assay [1] is 50%.

As for `CCOc1ccc(-c2cnn3c(=O)[nH]c(=S)[nH]c23)cc1`, at Thymidine phosphorylase, the IC50 was 15.5 µM.

Consider `O=c1[nH]c(=S)[nH]c2c(-c3ccc(S(F)(F)(F)(F)F)cc3)cnn12`, for which the inhibition result in assay [3] is “Active”. Moreover, the Ratio IC50 in assay [2] was 800. In addition, at Thymidine phosphorylase, the IC50 was 0.04 µM.
